From ChEMBL document CHEMBL1138456 (J Med Chem, 2009)
Values after ≈ are worked out from the molar mass of the structure shown.

Assays:
[1] = Aqueous solubility in water by shake flask method; format: physicochemical
How it was run: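 Solubility: about 5 mg solid per 1 mL deionized water, unbuffered, in triplicate. Samples were vortexed, sonicated and protected from light, then tumbled at 25 °C for 1 day. They were centrifuged, filtered and diluted, and analyzed by HPLC with UV detection at 215 nm.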

[2] = Chemical stability assessed as half life at pH 2 by HPLC; format: physicochemical; conditions: buffer
[3] = Stability assessed as half life at pH 8.0 in presence of calf intestine alkaline phosphatase; format: ADME, tissue-based; conditions: cattle
How it was run: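 Prodrug in 50 mM sodium phosphate pH 7.4 was incubated with calf intestinal alkaline phosphatase (0.000125 units/µL) in 10 mM Tris pH 8.0 at 37 °C for 30 min. Reactions were quenched with NaCl and MeOH/acetonitrile, held on ice for 30 min and centrifuged. Dephosphorylation half-life is in minutes.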

[4] = Half life in rat at 5 mg/kg, iv; format: ADME, organism-based; parameters: dose 5 mg/kg, route intravenous; conditions: in vivo
[5] = Clearance in rat at 5 mg/kg, iv; format: ADME, organism-based; parameters: dose 5 mg/kg, route intravenous; conditions: in vivo
[6] = Chemical stability assessed as half life at pH 9 by HPLC; format: physicochemical; conditions: buffer
[7] = Chemical stability assessed as half life at pH 7.4 by HPLC; format: physicochemical; conditions: buffer
[8] = Chemical stability assessed as half life at pH 5 by HPLC; format: physicochemical; conditions: buffer
[9] = AUC in Sprague-Dawley rat plasma at 5 mg/kg, po coadministered with RTV; format: ADME, organism-based; parameters: dose 5 mg/kg, route oral
How it was run: (§1)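 Male Sprague-Dawley-derived rats (0.25-0.35 kg, n = 3) were given oral gavage doses equivalent to 5 mg/kg parent (5 mg equiv/kg). Prodrugs were given in 5% dextrose in water. Parents were given in ethanol/propylene glycol formulation. For LPV species, a 5 mg/kg RTV gavage dose was given first. Plasma was analyzed by reversed-phase HPLC with an internal standard. Cmax is in µg/mL and AUC in µg·h/mL.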

[10] = Cmax in Sprague-Dawley rat plasma at 5 mg/kg, po coadministered with RTV; format: ADME, organism-based; parameters: dose 5 mg/kg, route oral; how it was run: as §1
[11] = Cmax in po dosed Beagle dog at dose molar equivalent to 5 mg/kg RTV coadministered with LPV-OMP dosed as 5% dextrose containing solution; format: ADME, organism-based, Canis lupus familiaris; parameters: dose 5 mg/kg, route oral; conditions: in vivo
How it was run: (§2)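 Male and female beagle dogs (8-12 kg, n = 3) were dosed orally at 5 mg equiv/kg of parent. Parents were dissolved in 5% dextrose with 20% ethanol, 30% propylene glycol and 2 equiv methanesulfonic acid. Prodrugs were dissolved in 5% dextrose. Plasma was measured by reversed-phase HPLC with an internal standard. Cmax is in µg/mL and AUC in µg·h/mL.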

[12] = Cmax in po dosed Beagle dog at dose molar equivalent to 5 mg/kg RTV coadministered with LPV dosed as 5% dextrose containing solution; format: ADME, organism-based, Canis lupus familiaris; parameters: dose 5 mg/kg, route oral; conditions: in vivo; how it was run: as §2
[13] = AUC in po dosed Beagle dog at dose molar equivalent to 5 mg/kg RTV coadministered with LPV-OMP dosed as 5% dextrose containing solution; format: ADME, organism-based, Canis lupus familiaris; parameters: dose 5 mg/kg, route oral; conditions: plasma; how it was run: as §2
[14] = tested on: Rattus norvegicus; experiment: AUC in Sprague-Dawley rat plasma at 5 mg/kg, po; format: ADME, organism-based; parameters: dose 5 mg/kg, route oral; conditions: in vivo; how it was run: as §1
[15] = AUC in po dosed Beagle dog at dose molar equivalent to 5 mg/kg RTV coadministered with LPV dosed as 5% dextrose containing solution; format: ADME, organism-based, Canis lupus familiaris; parameters: dose 5 mg/kg, route oral; conditions: plasma; how it was run: as §2

SMILES	solubility thermodynamic [1] [µg/mL]	half-life [2] [min]	half-life [3] [min]	further results
CC(C)c1nc(CN(C)C(=O)N[C@H](C(=O)N[C@@H](Cc2ccccc2)C[C@H](OCOP(=O)([O-])[O-])[C@H](Cc2ccccc2)NC(=O)OCc2cncs2)C(C)C)cs1.[Na+].[Na+]	> 5000	516	7	–
Cc1cccc(C)c1OCC(=O)N[C@@H](Cc1ccccc1)[C@H](C[C@H](Cc1ccccc1)NC(=O)[C@H](C(C)C)N1CCCNC1=O)OCOP(=O)([O-])[O-].[Na+].[Na+]	> 5000	468	13.9	–
CC(C)c1nc(CN(C)C(=O)N[C@H](C(=O)N[C@@H](Cc2ccccc2)C[C@H](OP(=O)([O-])[O-])[C@H](Cc2ccccc2)NC(=O)OCc2cncs2)C(C)C)cs1.[Na+].[Na+]	–	–	–	half-life [4]: 13.8 min; clearance [5]: 43 mL/min/kg
CCCC(O[C@@H](C[C@H](Cc1ccccc1)NC(=O)[C@@H](NC(=O)N(C)Cc1csc(C(C)C)n1)C(C)C)[C@H](Cc1ccccc1)NC(=O)OCc1cncs1)OP(=O)([O-])[O-].[Na+].[Na+] (stereo not given in full)	–	–	31.7	–
Cc1cccc(C)c1OCC(=O)N[C@@H](Cc1ccccc1)[C@H](C[C@H](Cc1ccccc1)NC(=O)[C@H](C(C)C)N1CCCNC1=O)OC(C)OP(=O)([O-])[O-].[Na+].[Na+] (stereo not given in full)	> 5000	< 15	20.4	half-life [6]: > 100 days; half-life [7]: 19 days; half-life [8]: 133 min
Cc1cccc(C)c1OCC(=O)N[C@@H](Cc1ccccc1)[C@@H](O)C[C@H](Cc1ccccc1)NC(=O)[C@H](C(C)C)N1CCCNC1=O [LOPINAVIR]	7 (≈ 11.1 µM)	–	–	AUC [9]: 9280 ng·h/mL; Cmax [10]: 1550 ng/mL
CC(C)c1nc(CN(C)C(=O)N[C@H](C(=O)N[C@@H](Cc2ccccc2)C[C@H](O)[C@H](Cc2ccccc2)NC(=O)OCc2cncs2)C(C)C)cs1 [RITONAVIR]	–	–	–	Cmax [11]: 2130 ng/mL; Cmax [12]: 1320 ng/mL; AUC [13]: 4430 ng·h/mL; AUC [14]: 3530 ng·h/mL; AUC [15]: 2190 ng·h/mL

Now from value to molecule, other results behind:

solubility thermodynamic [1] [µg/mL]	half-life [2] [min]	half-life [3] [min]	SMILES	further results
> 5000	< 15	14.8	CC(O[C@@H](C[C@H](Cc1ccccc1)NC(=O)[C@@H](NC(=O)N(C)Cc1csc(C(C)C)n1)C(C)C)[C@H](Cc1ccccc1)NC(=O)OCc1cncs1)OP(=O)([O-])[O-].[Na+].[Na+] (stereo not given in full)	half-life [6]: > 100 days; half-life [7]: 12 days; half-life [8]: 76 min
–	–	> 30	CC(C)c1nc(CN(C)C(=O)N[C@H](C(=O)N[C@@H](Cc2ccccc2)C[C@H](OC(OP(=O)([O-])[O-])C(C)C)[C@H](Cc2ccccc2)NC(=O)OCc2cncs2)C(C)C)cs1.[Na+].[Na+] (stereo not given in full)	–
